Reference: ChEMBL document CHEMBL4229550, “An antimycobacterial pleuromutilin analogue effective against dormant bacilli” (Bioorg Med Chem, 2018)
Converted amounts (≈) assume the structure as drawn. The source made the active and inactive calls. The calls are words filed in the database; no cut-off is given here.

Assays:
[1] = tested on: Staphylococcus aureus; test: Bactericidal activity against Staphylococcus aureus ATCC 25923 incubated for 24 hrs under aerobic condition by MABA; type: functional; details: ATCC 25923, 24 h
[2] = tested on: Staphylococcus aureus; test: Bactericidal activity against Staphylococcus aureus BAA 1683 incubated for 24 hrs under aerobic condition by MABA; type: functional; details: BAA 1683, 24 h
[3] = Selectivity index, ratio of IC50 for African green monkey Vero cells to MIC100 for replicating Mycobacterium tuberculosis H37Rv by MABA; type: toxicity; details: read-out: Selectivity Index
Outline: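 Vero cells are cultured in EMEM with 10% FBS and exposed for 72 h to 0.78–200 µg/mL. Medium is switched to phenol-red-free EMEM, MTT is added, and formazan is read at 570 nm to give IC50. The selectivity index is Vero IC50 divided by the MABA MIC.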

[4] = tested on: Staphylococcus aureus; test: Antibacterial activity against Staphylococcus aureus ATCC 25923 incubated for 24 hrs under aerobic condition by MABA; type: functional; details: ATCC 25923, 24 h, read-out: MIC100
Outline: (§1)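 Mid-log cultures at OD 0.5 were exposed to serial dilutions under aerobic conditions at 37 °C for 24 h. Resazurin was then added from a 0.08% stock for 1 h. MIC100 was the lowest concentration where the dye stayed blue (pink means growth). Absorbance was also read at 570 and 600 nm.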

[5] = tested on: Streptococcus pneumoniae; test: Antibacterial activity against Streptococcus pneumoniae ATCC 6301 incubated for 24 hrs under aerobic condition by MABA; type: functional; details: ATCC 6301, 24 h, read-out: MIC100; outline: as §1
[6] = tested on: Staphylococcus aureus; test: Antibacterial activity against Staphylococcus aureus incubated for 24 hrs under aerobic condition by MABA; type: functional; details: read-out: MIC100
Outline: (§2)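 Resazurin was then added from a 0.08% stock for 1 h. MIC100 was the lowest concentration where the dye stayed blue (pink means growth). Absorbance was also read at 570 and 600 nm.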

[7] = tested on: Enterococcus faecalis; test: Bactericidal activity against Enterococcus faecalis ATCC 19433 incubated for 24 hrs under aerobic condition by MABA; type: functional; details: ATCC 19433, 24 h
[8] = tested on: Acinetobacter baumannii; test: Antibacterial activity against Acinetobacter baumannii ATCC 19606 incubated for 24 hrs under aerobic condition by MABA; type: functional; details: ATCC 19606 = CIP 70.34 = JCM 6841, 24 h, read-out: MIC100; outline: as §1
[9] = tested on: Klebsiella pneumoniae; test: Antibacterial activity against Klebsiella pneumoniae ATCC 12019 incubated for 24 hrs under aerobic condition by MABA; type: functional; details: ATCC 12019, 24 h, read-out: MIC100; outline: as §1
[10] = Half life in Sprague-Dawley rat liver microsomes at 500 ng/ml preincubated for 5 mins followed by NADPH addition by C-MS/MS analysis; type: ADME, microsome
[11] = tested on: Enterococcus faecalis; test: Bactericidal activity against Enterococcus faecalis ATCC 349 incubated for 24 hrs under aerobic condition by MABA; type: functional; details: ATCC 349, 24 h
[12] = tested on: Mycobacterium tuberculosis; test: Antibacterial activity against replicating Mycobacterium tuberculosis H37Rv incubated for 15 days under aerobic condition by MABA; type: functional; details: 360 h, read-out: MIC100
Outline: (§3)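 Mtb H37Rv grown in 7H9/OADC at 37 °C with shaking to OD600 0.5. The 0.5-OD culture is exposed aerobically to serial dilutions for 15 days at 37 °C. Resazurin (0.02% stock) is then added for 4 h at 37 °C with shaking.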

[13] = tested on: Bacillus subtilis; test: Antibacterial activity against Bacillus subtilis ATCC 6051 incubated for 24 hrs under aerobic condition by MABA; type: functional; details: ATCC 6051, 24 h, read-out: MIC100; outline: as §1
[14] = tested on: Mycolicibacterium smegmatis; test: Antibacterial activity against Mycobacterium smegmatis ATCC 607 incubated for 48 hrs under aerobic condition by MABA; type: functional; details: ATCC 607, 48 h, read-out: MIC100
Outline: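 Mid-log culture at OD 0.5 was incubated with serial dilutions aerobically at 37 °C for 48 h. Resazurin was then added from a 0.08% stock for 1 h. MIC100 was the lowest concentration that stayed blue; absorbance was also read at 570/600 nm.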

[15] = tested on: Staphylococcus aureus; test: Antibacterial activity against Staphylococcus aureus BAA 44 incubated for 24 hrs under aerobic condition by MABA; type: functional; details: BAA 44, 24 h, read-out: MIC100; outline: as §1
[16] = tested on: Staphylococcus aureus; test: Antibacterial activity against Staphylococcus aureus BAA 1683 incubated for 24 hrs under aerobic condition by MABA; type: functional; details: BAA 1683, 24 h, read-out: MIC100; outline: as §1
[17] = tested on: Staphylococcus aureus; test: Bactericidal activity against Staphylococcus aureus BAA 2094 incubated for 24 hrs under aerobic condition by MABA; type: functional; details: BAA 2094, 24 h
[18] = tested on: Enterococcus faecalis; test: Antibacterial activity against Enterococcus faecalis ATCC 349 incubated for 24 hrs under aerobic condition by MABA; type: functional; details: ATCC 349, 24 h, read-out: MIC100; outline: as §1
[19] = tested on: Staphylococcus aureus; test: Bactericidal activity against Staphylococcus aureus BAA 44 incubated for 24 hrs under aerobic condition by MABA; type: functional; details: BAA 44, 24 h
[20] = tested on: Bacillus subtilis; test: Bactericidal activity against Bacillus subtilis ATCC 6051 incubated for 24 hrs under aerobic condition by MABA; type: functional; details: ATCC 6051, 24 h
[21] = tested on: Escherichia coli; test: Bactericidal activity against Escherichia coli ATCC 10798 incubated for 24 hrs under aerobic condition by MABA; type: functional; details: ATCC 10798, 24 h
[22] = tested on: Mycobacterium tuberculosis; test: Bactericidal activity against replicating Mycobacterium tuberculosis H37Rv incubated for 15 days under aerobic condition by MABA; type: functional; details: 360 h; outline: as §3
[23] = tested on: Escherichia coli; test: Inhibition of protein translation/transcription in Escherichia coli S30 cell extract at 0.1 ug/ml using circular DNA with pBESTluc after 60 mins by luciferase reporter gene assay; type: functional
Outline: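 Coupled transcription/translation used E. coli S30 extract, amino acid mix and premix, with the pBESTluc template carrying firefly luciferase under the tac promoter. Compounds were added in DMSO and reactions were started with DNA. Incubation was 60 min at 37 °C, stopped on ice, and luciferase was read after adding assay substrate.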

[24] = tested on: Escherichia coli; test: Antibacterial activity against Escherichia coli ATCC 10798 incubated for 24 hrs under aerobic condition by MABA; type: functional; details: ATCC 10798, 24 h, read-out: MIC100; outline: as §1
[25] = tested on: Staphylococcus aureus; test: Bactericidal activity against Staphylococcus aureus incubated for 24 hrs under aerobic condition by MABA; type: functional
[26] = tested on: Streptococcus salivarius; test: Antibacterial activity against Streptococcus salivarius […] incubated for 24 hrs under aerobic condition by MABA; type: functional; details: read-out: MIC100; outline: as §2
[27] = tested on: Streptococcus pneumoniae; test: Bactericidal activity against Streptococcus pneumoniae ATCC 6301 incubated for 24 hrs under aerobic condition by MABA; type: functional; details: ATCC 6301, 24 h
[28] = tested on: Acinetobacter baumannii; test: Bactericidal activity against Acinetobacter baumannii ATCC 19606 incubated for 24 hrs under aerobic condition by MABA; type: functional; details: ATCC 19606 = CIP 70.34 = JCM 6841, 24 h
[29] = tested on: Enterococcus faecalis; test: Antibacterial activity against Enterococcus faecalis ATCC 19433 incubated for 24 hrs under aerobic condition by MABA; type: functional; details: ATCC 19433, 24 h, read-out: MIC100; outline: as §1
[30] = tested on: Staphylococcus aureus; test: Antibacterial activity against Staphylococcus aureus BAA 2094 incubated for 24 hrs under aerobic condition by MABA; type: functional; details: BAA 2094, 24 h, read-out: MIC100; outline: as §2
[31] = tested on: Clostridioides difficile; test: Bactericidal activity against Clostridium difficile ATCC 700057 incubated for 24 hrs […] by MABA; type: functional; details: ATCC 700057, 24 h
[32] = tested on: Klebsiella pneumoniae; test: Bactericidal activity against Klebsiella pneumoniae ATCC 12019 incubated for 24 hrs under aerobic condition by MABA; type: functional; details: ATCC 12019, 24 h
[33] = tested on: Mycolicibacterium smegmatis; test: Bactericidal activity against Mycobacterium smegmatis ATCC 607 incubated for 48 hrs under aerobic condition by MABA; type: functional; details: ATCC 607, 48 h
[34] = tested on: Streptococcus salivarius; test: Bactericidal activity against Streptococcus salivarius ATCC 6301 incubated for 24 hrs under aerobic condition by MABA; type: functional; details: ATCC 6301, 24 h
[35] = tested on: Mycolicibacterium smegmatis; test: Antibacterial activity against Mycobacterium smegmatis; type: functional

Which MBC [1] does the source give for `C=C[C@]1(C)C[C@@H](OC(=O)CSC(C)(C)CNC(=O)[C@H](N)C(C)C)[C@]2(C)[C@H](C)CC[C@]3(CCC(=O)[C@H]32)[C@@H](C)[C@@H]1O` [VALNEMULIN] here?
The MBC was > 25 µg/mL.

What about the MBC [2] of the same compound?
Its MBC is > 25 µg/mL.

And the selectivity ratio [3]?
The selectivity ratio was 4.79.

What about the MIC [4] of the same compound?
Its MIC is > 25 µg/mL.

And the MIC [5]?
The MIC was 12.5 µg/mL (≈ 22.1 µM).

And the MIC [6]?
Its MIC is 0.4 µg/mL (≈ 0.708 µM).

What about the MBC [7] of the same compound?
Its MBC is 12.5 µg/mL (≈ 22.1 µM).

And the MIC [8]?
The MIC was 4.69 µg/mL (≈ 8.3 µM).

What about the MIC [9] of the same compound?
Its MIC is 12.5 µg/mL (≈ 22.1 µM).

What about the t1/2 [10] of the same compound?
The t1/2 was 10 min.

And the MBC [11]?
Its MBC is > 25 µg/mL.

And the MIC [12]?
The MIC was 3.13 µg/mL (≈ 5.54 µM).

And the MIC [13]?
Its MIC is 12.5 µg/mL (≈ 22.1 µM).

What about the MIC [14] of the same compound?
The MIC was 12.5 µg/mL (≈ 22.1 µM).

And the MIC [15]?
The MIC was > 25 µg/mL.

What about the MIC [16] of the same compound?
The MIC was > 25 µg/mL.

What about the MBC [17] of the same compound?
The MBC was > 25 µg/mL.

What about the MIC [18] of the same compound?
Its MIC is > 25 µg/mL.

What about the MBC [19] of the same compound?
Its MBC is > 25 µg/mL.

And the MBC [20]?
Its MBC is 25 µg/mL (≈ 44.3 µM).

What about the MBC [21] of the same compound?
Its MBC is > 25 µg/mL.

And the MBC [22]?
The MBC was 6.25 µg/mL (≈ 11.1 µM).

What about the inhibition [23] of the same compound?
Its inhibition is “Active”.

And the MIC [24]?
The MIC was 12.5 µg/mL (≈ 22.1 µM).

And the MBC [25]?
The MBC was 0.8 µg/mL (≈ 1.42 µM).

And the MIC [26]?
Its MIC is 0.4 µg/mL (≈ 0.708 µM).

What about the MBC [27] of the same compound?
Its MBC is > 25 µg/mL.

And the MBC [28]?
Its MBC is 6.25 µg/mL (≈ 11.1 µM).

What about the MIC [29] of the same compound?
The MIC was 6.25 µg/mL (≈ 11.1 µM).

What about the MIC [30] of the same compound?
Its MIC is > 25 µg/mL.

What about the MBC [31] of the same compound?
The MBC was 1.56 µg/mL (≈ 2.76 µM).

What about the MBC [32] of the same compound?
Its MBC is 25 µg/mL (≈ 44.3 µM).

And the MBC [33]?
Its MBC is 25 µg/mL (≈ 44.3 µM).

What about the MBC [34] of the same compound?
Its MBC is > 25 µg/mL.

And the MIC [35]?
The MIC was 8 to 16 µg/mL (≈ 14.2 to 28.3 µM).
